# Laboratory results published in ChEMBL document CHEMBL5230171, “Expanding the structure-activity relationships of alkynyl diphenylurea scaffold as promising antibacterial agents” (RSC Med Chem, 2023).
# Active and inactive are the calls of the source. The calls are words filed in the database; no cut-off is given here.
# Legend:
# Staphylococcus aureus [1] = assay: Antibacterial activity against methicillin resistant Staphylococcus aureus NRS384 USA300 assessed as inhibition of bacterial growth incubated for 18 to 20 hrs by CLSI protocol based broth microdilution method; format: functional; details: time 18-20 hrs, read-out: MIC
# Summary of the method: (§1)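 Broth microdilution against staphylococcal clinical isolates. Each strain was prepared as a 0.5 McFarland suspension and diluted in cation-adjusted Mueller Hinton broth to ~5 × 10^5 CFU mL−1. Serial dilutions of test agents in DMSO stock were incubated with the bacteria, and the MIC was recorded.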
# Staphylococcus aureus [2] = assay: Antibacterial activity against methicillin resistant Staphylococcus aureus 123 assessed as inhibition of bacterial growth at 0.5 ug/ml incubated for 18 to 20 hrs by CLSI protocol based broth microdilution method; format: functional, organism-based; details: dose 0.5 µg/ml, time 18-20 hrs
# Staphylococcus aureus [3] = assay: Antibacterial activity against methicillin resistant Staphylococcus aureus 384 assessed as inhibition of bacterial growth at 0.5 ug/ml incubated for 18 to 20 hrs by CLSI protocol based broth microdilution method; format: functional, organism-based; details: dose 0.5 µg/ml, time 18-20 hrs
# Staphylococcus aureus [4] = assay: Antibacterial activity against methicillin resistant Staphylococcus aureus 119 assessed as inhibition of bacterial growth at 0.5 ug/ml incubated for 18 to 20 hrs by CLSI protocol based broth microdilution method; format: functional, organism-based; details: dose 0.5 µg/ml, time 18-20 hrs
# Staphylococcus aureus [5] = assay: Antibacterial activity against methicillin resistant Staphylococcus aureus 385 assessed as inhibition of bacterial growth at 0.5 ug/ml incubated for 18 to 20 hrs by CLSI protocol based broth microdilution method; format: functional, organism-based; details: dose 0.5 µg/ml, time 18-20 hrs
# Staphylococcus aureus [6] = assay: Antibacterial activity against methicillin resistant Staphylococcus aureus 386 assessed as inhibition of bacterial growth at 0.5 ug/ml incubated for 18 to 20 hrs by CLSI protocol based broth microdilution method; format: functional, organism-based; details: dose 0.5 µg/ml, time 18-20 hrs
# Staphylococcus aureus [7] = assay: Antibacterial activity against vancomycin resistant Staphylococcus aureus 10 assessed as inhibition of bacterial growth at 0.5 ug/ml incubated for 18 to 20 hrs by CLSI protocol based broth microdilution method; format: functional, organism-based; details: dose 0.5 µg/ml, time 18-20 hrs
# Staphylococcus aureus [8] = assay: Antibacterial activity against vancomycin resistant Staphylococcus aureus 12 assessed as inhibition of bacterial growth at 0.5 ug/ml incubated for 18 to 20 hrs by CLSI protocol based broth microdilution method; format: functional, organism-based; details: dose 0.5 µg/ml, time 18-20 hrs
# Staphylococcus aureus [9] = assay: Antibacterial activity against vancomycin resistant Staphylococcus aureus 9 assessed as inhibition of bacterial growth at 0.5 ug/ml incubated for 18 to 20 hrs by CLSI protocol based broth microdilution method; format: functional, organism-based; details: dose 0.5 µg/ml, time 18-20 hrs
# Staphylococcus aureus [10] = assay: Antibacterial activity against methicillin sensitive Staphylococcus aureus 107 assessed as inhibition of bacterial growth at 0.5 ug/ml incubated for 18 to 20 hrs by CLSI protocol based broth microdilution method; format: functional, organism-based; details: dose 0.5 µg/ml, time 18-20 hrs
# Summary of the method: (§2)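 Staphylococcal and E. coli strains were diluted from a 0.5 McFarland suspension in cation-adjusted Mueller Hinton broth to ~5 × 10^5 CFU mL−1. They were incubated with serial dilutions of test agent in broth microdilution, and the MIC was recorded.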
# Staphylococcus aureus [11] = assay: Antibacterial activity against methicillin sensitive Staphylococcus aureus 6538 assessed as inhibition of bacterial growth at 0.5 ug/ml incubated for 18 to 20 hrs by CLSI protocol based broth microdilution method; format: functional, organism-based; details: dose 0.5 µg/ml, time 18-20 hrs; summary of the method: as §2
# Staphylococcus aureus [12] = assay: Antibacterial activity against methicillin resistant Staphylococcus aureus 123 assessed as inhibition of bacterial growth incubated for 18 to 20 hrs by CLSI protocol based broth microdilution method; format: functional; details: time 18-20 hrs; summary of the method: as §1
# Staphylococcus aureus [13] = assay: Antibacterial activity against methicillin resistant Staphylococcus aureus 384 assessed as inhibition of bacterial growth incubated for 18 to 20 hrs by CLSI protocol based broth microdilution method; format: functional; details: time 18-20 hrs; summary of the method: as §1
# Staphylococcus aureus [14] = assay: Antibacterial activity against methicillin resistant Staphylococcus aureus 119 assessed as inhibition of bacterial growth incubated for 18 to 20 hrs by CLSI protocol based broth microdilution method; format: functional; details: time 18-20 hrs; summary of the method: as §1
# Staphylococcus aureus [15] = assay: Antibacterial activity against methicillin resistant Staphylococcus aureus 385 assessed as inhibition of bacterial growth incubated for 18 to 20 hrs by CLSI protocol based broth microdilution method; format: functional; details: time 18-20 hrs; summary of the method: as §1
# Staphylococcus aureus [16] = assay: Antibacterial activity against methicillin resistant Staphylococcus aureus 386 assessed as inhibition of bacterial growth incubated for 18 to 20 hrs by CLSI protocol based broth microdilution method; format: functional; details: time 18-20 hrs; summary of the method: as §1
# Staphylococcus aureus [17] = assay: Antibacterial activity against vancomycin resistant Staphylococcus aureus 10 assessed as inhibition of bacterial growth incubated for 18 to 20 hrs by CLSI protocol based broth microdilution method; format: functional; details: time 18-20 hrs; summary of the method: as §1
# Staphylococcus aureus [18] = assay: Antibacterial activity against vancomycin resistant Staphylococcus aureus 12 assessed as inhibition of bacterial growth incubated for 18 to 20 hrs by CLSI protocol based broth microdilution method; format: functional; details: time 18-20 hrs; summary of the method: as §1
# Staphylococcus aureus [19] = assay: Antibacterial activity against vancomycin resistant Staphylococcus aureus 9 assessed as inhibition of bacterial growth incubated for 18 to 20 hrs by CLSI protocol based broth microdilution method; format: functional; details: time 18-20 hrs; summary of the method: as §1
# Staphylococcus aureus [20] = assay: Antibacterial activity against methicillin sensitive Staphylococcus aureus 107 assessed as inhibition of bacterial growth incubated for 18 to 20 hrs by CLSI protocol based broth microdilution method; format: functional; details: time 18-20 hrs; summary of the method: as §1
# Staphylococcus aureus [21] = assay: Antibacterial activity against methicillin sensitive Staphylococcus aureus 6538 assessed as inhibition of bacterial growth incubated for 18 to 20 hrs by CLSI protocol based broth microdilution method; format: functional; details: time 18-20 hrs; summary of the method: as §1
# [22] = test system: Staphylococcus epidermidis; assay: Antibacterial activity against Staphylococcus epidermidis 101 assessed as inhibition of bacterial growth incubated for 18 to 20 hrs by CLSI protocol based broth microdilution method; format: functional; details: time 18-20 hrs; summary of the method: as §2
# Streptococcus pneumoniae [23] = assay: Antibacterial activity against Streptococcus pneumoniae 700677 assessed as inhibition of bacterial growth incubated for 18 to 20 hrs by CLSI protocol based broth microdilution method; format: functional; details: time 18-20 hrs
# Summary of the method: (§3)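 Streptococci were diluted from a 0.5 McFarland suspension in cation-adjusted Mueller Hinton broth with 5% lysed horse blood. They were incubated with serial dilutions of test agent in broth microdilution, and the MIC was recorded.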
# Streptococcus pneumoniae [24] = assay: Antibacterial activity against Streptococcus pneumoniae 51916 assessed as inhibition of bacterial growth incubated for 18 to 20 hrs by CLSI protocol based broth microdilution method; format: functional; details: time 18-20 hrs; summary of the method: as §3
# Streptococcus pyogenes [25] = assay: Antibacterial activity against Streptococcus pyogenes MGAS 1882 assessed as inhibition of bacterial growth incubated for 18 to 20 hrs by CLSI protocol based broth microdilution method; format: functional; details: time 18-20 hrs; summary of the method: as §3
# Streptococcus pyogenes [26] = assay: Antibacterial activity against Streptococcus pyogenes MGAS 9882 assessed as inhibition of bacterial growth incubated for 18 to 20 hrs by CLSI protocol based broth microdilution method; format: functional; details: time 18-20 hrs; summary of the method: as §3
# Streptococcus mutans = assay: Antibacterial activity against Streptococcus mutans 25175 assessed as inhibition of bacterial growth incubated for 18 to 20 hrs by CLSI protocol based broth microdilution method; format: functional; details: time 18-20 hrs; summary of the method: as §3
# Enterococcus faecalis = assay: Antibacterial activity against Enterococcus faecalis 51299 assessed as inhibition of bacterial growth incubated for 18 to 20 hrs by CLSI protocol based broth microdilution method; format: functional; details: time 18-20 hrs
# Summary of the method: (§4)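 Enterococci and L. monocytogenes were diluted from a 0.5 McFarland suspension in TSB. They were incubated with serial dilutions of test agent in broth microdilution, and the MIC was recorded.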
# Enterococcus faecium = assay: Antibacterial activity against Enterococcus faecium 700221 assessed as inhibition of bacterial growth incubated for 18 to 20 hrs by CLSI protocol based broth microdilution method; format: functional; details: time 18-20 hrs; summary of the method: as §4
# Listeria monocytogenes = assay: Antibacterial activity against Listeria monocytogenes 19111 assessed as inhibition of bacterial growth incubated for 18 to 20 hrs by CLSI protocol based broth microdilution method; format: functional; details: time 18-20 hrs; summary of the method: as §4
# Vero = assay: Cytotoxicity against African green monkey Vero cells assessed as reduction in cell viability at 64 ug/ml incubated for 24 hrs by MTS assay; format: toxicity, cell-based; details: chlorocebus sabaeus, dose 64 µg/ml
# Summary of the method: (§5)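 Vero or HaCaT cells were exposed to 32, 64 and 128 μg mL−1 compound in triplicate for 24 h at 37 °C, 5% CO2, with a DMSO control. MTS was then added for 4 h and OD490 read. Analysis used two-way ANOVA with Dunnett's post hoc test (p < 0.05).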
# [27] = Cytotoxicity against human HaCaT cells assessed as tolerance by measuring cell viability at 64 ug/ml incubated for 24 hrs by MTS assay relative to control; format: toxicity, cell-based; details: at 64 µg/mL, read-out: Activity; summary of the method: as §5
SMILES,MIC (Staphylococcus aureus [1]) [µg/mL],Activity (Staphylococcus aureus [2]),Activity (Staphylococcus aureus [3]),Activity (Staphylococcus aureus [4]),Activity (Staphylococcus aureus [5]),Activity (Staphylococcus aureus [6]),Activity (Staphylococcus aureus [7]),Activity (Staphylococcus aureus [8]),Activity (Staphylococcus aureus [9]),Activity (Staphylococcus aureus [10]),Activity (Staphylococcus aureus [11]),Activity (Vero),further results
C/C(=N\NC(=N)N)c1ccc(NC(=O)Nc2ccc(C#CC(C)(C)C)cc2)cc1,0.5,Active,Active,Active,Active,Active,Active,Active,Active,Active,Active,–,–
C/C(=N\NC(=N)N)c1ccc(NC(=O)Nc2ccc(C#CC3CCCCC3)cc2)cc1,4000,–,–,–,–,–,–,–,–,–,–,–,–
C/C(=N\NC(=N)N)c1ccc(NC(=O)Nc2ccc(C#CCC(C)C)cc2)cc1,0.5,Active,Active,Active,Active,Active,Active,Active,Active,Active,Active,Non-Toxic,MIC (Staphylococcus aureus [12]): 0.5 µg/mL; MIC (Staphylococcus aureus [13]): 0.5 µg/mL; MIC (Staphylococcus aureus [14]): 0.5 µg/mL; MIC (Staphylococcus aureus [15]): 0.5 µg/mL; MIC (Staphylococcus aureus [16]): 0.5 µg/mL; MIC (Staphylococcus aureus [17]): 0.5 µg/mL; MIC (Staphylococcus aureus [18]): 0.5 µg/mL; MIC (Staphylococcus aureus [19]): 0.5 µg/mL; MIC (Staphylococcus aureus [20]): 0.5 µg/mL; MIC (Staphylococcus aureus [21]): 0.5 µg/mL; MIC [22]: 0.5 µg/mL; MIC (Streptococcus pneumoniae [23]): 0.5 µg/mL; MIC (Streptococcus pneumoniae [24]): 0.5 µg/mL; MIC (Streptococcus pyogenes [25]): 0.5 µg/mL; MIC (Streptococcus pyogenes [26]): 0.5 µg/mL; MIC (Streptococcus mutans): 0.5 µg/mL; MIC (Enterococcus faecalis): 0.5 µg/mL; MIC (Enterococcus faecium): 0.5 µg/mL; MIC (Listeria monocytogenes): 0.5 µg/mL
CCCC#Cc1ccc(NC(=O)Nc2ccc(/C(C)=N/NC(=N)N)cc2)cc1,0.5,–,–,–,–,–,–,–,–,–,–,–,–
CCCCCC#Cc1ccc(NC(=O)Nc2ccc(/C(C)=N/NC(=N)N)cc2)cc1,0.5,Active,Active,Active,Active,Active,Active,Active,Active,Active,Active,Non-Toxic,"viability at 24 h, 64 ug/ml [27]: 100%"
